ChEMBL document CHEMBL5325390, “1,2,4-Triazole-3-thione analogues with an arylakyl group at position 4 as metallo-β-lactamase inhibitors” (Bioorg Med Chem, 2022)

Experiments:
Beta-lactamase VIM-1 = Beta-lactamase VIM-1 (Bacteria, UniProt Q8GDC1); assay: Binding affinity to VIM-1 (unknown origin) expressed in Escherichia coli BL21(DE3) assessed as inhibition constant by measuring rate of substrate hydrolysis by UV-Vis spectrophotometric analysis
How it was run: (§1)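 Purified MBL (1–70 nM) with 150 µM imipenem or meropenem as reporter substrate, 50 mM HEPES pH 7.5, 30 °C. Hydrolysis followed by absorbance at 300 nm without and with inhibitor (0.5 µM–1 mM). Ki from the slope of v0/vi vs [I] under a competitive model, or from Dixon plots varying inhibitor and substrate. […] Triplicate, mean ± SD.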

[1] = Binding affinity to VIM-2 (unknown origin) expressed in Escherichia coli BL21(DE3) assessed as inhibition constant by measuring rate of substrate hydrolysis by UV-Vis spectrophotometric analysis; how it was run: as §1
[2] = Binding affinity to VIM-4 (unknown origin) expressed in Escherichia coli BL21(DE3) assessed as inhibition constant by measuring rate of substrate hydrolysis by UV-Vis spectrophotometric analysis; how it was run: as §1
[3] = Binding affinity to IMP1 (unknown origin) expressed in Escherichia coli BL21(DE3) assessed as inhibition constant by measuring rate of substrate hydrolysis by UV-Vis spectrophotometric analysis; settings: read-out: Ki; how it was run: as §1
[4] = molecular target: Metallo-beta-lactamase type 2 (Bacteria) (UniProt C7C422); assay: Inhibition of NDM1 (unknown origin) expressed in Escherichia coli BL21(DE3) assessed as substrate hydrolysis at 100 uM by UV-Vis spectrophotometric analysis relative to control
How it was run: (§2)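 Single-point screen at 100 or 200 µM inhibitor against purified MBL (1–70 nM) with 150 µM imipenem or meropenem reporter substrate, 50 mM HEPES pH 7.5, 30 °C. Initial hydrolysis rate read by absorbance at 300 nm and compared with the uninhibited reaction. Triplicate.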

Klebsiella pneumoniae [5] = assay: Antimicrobial synergistic activity against blaVIM-1-producing multidrug-resistant Klebsiella pneumoniae 7023 clinical isolate assessed as meropenem MIC at 32 ug/ml by CLSI based broth microdilution method (reference value: 16 ug/ml); format: functional; settings: dose 32 µg/ml
Klebsiella pneumoniae [6] = assay: Antimicrobial synergistic activity against blaVIM-4-producing multidrug-resistant Klebsiella pneumoniae VA416/02 clinical isolate assessed as meropenem MIC at 32 ug/ml by CLSI based broth microdilution method (reference value: 16 ug/ml); format: functional; settings: dose 32 µg/ml
Escherichia coli = assay: Synergistic antimicrobial activity against blaNDM-1-producing multidrug-resistant Escherichia coli SI-004M clinical isolate assessed as meropenem MIC at 32 ug/ml by CLSI based microdilution method (reference value: 64 ug/ml); format: functional; settings: dose 32 µg/ml
Klebsiella pneumoniae [7] = assay: Synergistic antimicrobial activity against blaVIM-4-producing multidrug-resistant Klebsiella pneumoniae VA416/02 clinical isolate assessed as fractional inhibitory concentration index in presence of meropenem by checkerboard assay; format: functional
[8] = molecular target: T1, Angiotensin-converting enzyme (Oryctolagus cuniculus) (UniProt P12822); assay: Inhibition of rabbit lung angiotensin-converting enzyme at 100 uM using Abz-Gly-Phe-(NO2)-Pro as substrate by fluorescence based microplate reader analysis relative to control; format: tissue-based
T1 sequence (whole entry): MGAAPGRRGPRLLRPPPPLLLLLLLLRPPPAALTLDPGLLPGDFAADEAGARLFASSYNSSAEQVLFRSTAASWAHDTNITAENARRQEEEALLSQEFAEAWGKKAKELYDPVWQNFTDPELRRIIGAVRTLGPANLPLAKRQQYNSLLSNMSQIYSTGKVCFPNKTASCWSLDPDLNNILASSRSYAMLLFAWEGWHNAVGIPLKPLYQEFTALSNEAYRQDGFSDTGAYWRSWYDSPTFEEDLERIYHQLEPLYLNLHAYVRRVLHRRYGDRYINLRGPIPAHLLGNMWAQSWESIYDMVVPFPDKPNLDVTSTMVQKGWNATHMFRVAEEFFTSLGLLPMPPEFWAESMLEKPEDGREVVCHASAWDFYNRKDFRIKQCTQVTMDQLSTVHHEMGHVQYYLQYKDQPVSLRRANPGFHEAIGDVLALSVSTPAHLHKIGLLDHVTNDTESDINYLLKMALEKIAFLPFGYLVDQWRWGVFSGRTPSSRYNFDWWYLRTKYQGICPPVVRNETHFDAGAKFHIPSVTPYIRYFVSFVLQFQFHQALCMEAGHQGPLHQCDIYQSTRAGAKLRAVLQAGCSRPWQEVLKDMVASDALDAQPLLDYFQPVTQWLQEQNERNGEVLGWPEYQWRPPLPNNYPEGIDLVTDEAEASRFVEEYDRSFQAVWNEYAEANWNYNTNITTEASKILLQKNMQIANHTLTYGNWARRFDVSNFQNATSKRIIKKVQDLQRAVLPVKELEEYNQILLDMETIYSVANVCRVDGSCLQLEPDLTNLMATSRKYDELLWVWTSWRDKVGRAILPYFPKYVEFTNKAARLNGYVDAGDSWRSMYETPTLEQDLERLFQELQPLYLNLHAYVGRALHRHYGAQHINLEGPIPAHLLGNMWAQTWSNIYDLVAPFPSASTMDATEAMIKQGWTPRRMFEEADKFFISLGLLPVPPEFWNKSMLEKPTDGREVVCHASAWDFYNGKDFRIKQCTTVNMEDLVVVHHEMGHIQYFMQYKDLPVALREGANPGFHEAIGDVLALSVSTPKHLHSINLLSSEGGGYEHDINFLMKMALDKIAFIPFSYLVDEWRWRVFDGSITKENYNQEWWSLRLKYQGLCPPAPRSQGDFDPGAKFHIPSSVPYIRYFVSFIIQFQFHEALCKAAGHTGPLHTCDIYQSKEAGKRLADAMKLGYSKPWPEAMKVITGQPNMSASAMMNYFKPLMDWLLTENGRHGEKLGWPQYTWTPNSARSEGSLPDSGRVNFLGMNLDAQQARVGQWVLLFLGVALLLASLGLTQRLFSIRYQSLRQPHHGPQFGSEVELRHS
How it was run: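 Rabbit lung ACE, 1.5 mU per well, in 150 mM Tris, 750 mM NaCl, pH 8.3, with Abz-Gly-Phe(NO2)-Pro substrate. Blank-corrected fluorescence of released Abz-Gly-OH (ex 316, em 413 nm) followed up to 90 min. Test compounds at 100 µM; captopril control at 100 nM. Inhibition % = 100 − (vi/v0 × 100).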

[9] = molecular target: T2, Angiotensin-converting enzyme (Oryctolagus cuniculus, UniProt P12822); assay: Binding affinity to rabbit lung angiotensin-converting enzyme assessed as inhibition constant
T2 sequence (P12822 whole entry): T1 sequence (whole entry)

[10] = tested on: metallo-β-lactamase L1 (Stenotrophomonas maltophilia); assay: Inhibition of L1 (unknown origin) expressed in Escherichia coli BL21(DE3) assessed as substrate hydrolysis at 100 uM by UV-Vis spectrophotometric analysis relative to control
[11] = molecular target: Beta-lactamase VIM-1 (Bacteria) (UniProt Q8GDC1); assay: Inhibition of VIM-1 (unknown origin) expressed in Escherichia coli BL21(DE3) assessed as substrate hydrolysis at 100 uM by UV-Vis spectrophotometric analysis relative to control; how it was run: as §2
[12] = molecular target: Beta-lactamase VIM-1 (Bacteria) (UniProt Q8GDC1); assay: Inhibition of VIM-1 (unknown origin) expressed in Escherichia coli BL21(DE3) assessed as substrate hydrolysis at 200 uM by UV-Vis spectrophotometric analysis relative to control; how it was run: as §2
[13] = molecular target: Metallo-beta-lactamase type 2 (Bacteria) (UniProt C7C422); assay: Inhibition of NDM1 (unknown origin) expressed in Escherichia coli BL21(DE3) assessed as substrate hydrolysis at 200 uM by UV-Vis spectrophotometric analysis relative to control; how it was run: as §2
[14] = tested on: metallo-β-lactamase IMP-1 (Pseudomonas aeruginosa); assay: Inhibition of IMP1 (unknown origin) expressed in Escherichia coli BL21(DE3) assessed as substrate hydrolysis at 100 uM by UV-Vis spectrophotometric analysis relative to control
[15] = tested on: metallo-β-lactamase IMP-1 (Pseudomonas aeruginosa); assay: Inhibition of IMP1 (unknown origin) expressed in Escherichia coli BL21(DE3) assessed as substrate hydrolysis at 200 uM by UV-Vis spectrophotometric analysis relative to control
[16] = tested on: metallo-β-lactamase VIM-2 (Pseudomonas aeruginosa); assay: Inhibition of VIM-2 (unknown origin) expressed in Escherichia coli BL21(DE3) assessed as substrate hydrolysis at 100 uM by UV-Vis spectrophotometric analysis relative to control
[17] = tested on: metallo-β-lactamase VIM-2 (Pseudomonas aeruginosa); assay: Inhibition of VIM-2 (unknown origin) expressed in Escherichia coli BL21(DE3) assessed as substrate hydrolysis at 200 uM by UV-Vis spectrophotometric analysis relative to control
[18] = tested on: metallo-β-lactamase VIM-4 (Pseudomonas aeruginosa); assay: Inhibition of VIM-4 (unknown origin) expressed in Escherichia coli BL21(DE3) assessed as substrate hydrolysis at 100 uM by UV-Vis spectrophotometric analysis relative to control
[19] = tested on: metallo-β-lactamase VIM-4 (Pseudomonas aeruginosa); assay: Inhibition of VIM-4 (unknown origin) expressed in Escherichia coli BL21(DE3) assessed as substrate hydrolysis at 200 uM by UV-Vis spectrophotometric analysis relative to control
[20] = molecular target: Metallo-beta-lactamase type 2 (Bacteria, UniProt C7C422); assay: Binding affinity to NDM1 (unknown origin) expressed in Escherichia coli BL21(DE3) assessed as inhibition constant by measuring rate of substrate hydrolysis by UV-Vis spectrophotometric analysis; settings: read-out: Ki; how it was run: as §1
HeLa = assay: Cytotoxicity against human HeLa cells assessed as induction of cell lysis upto 250 uM measured for 72 hrs by realtime-glo MT assay; format: toxicity, cell-based
How it was run: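 HeLa cells at 1,500 cells/well exposed to compound up to 250 µM for up to 72 h. Viability read by RealTime-Glo MT luminescent assay. Triplicate.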

[21] = molecular target: T1, Angiotensin-converting enzyme (Oryctolagus cuniculus); settings: Lung, dose 100.0 nM

Chain of Metallo-beta-lactamase type 2 (Bacteria) (C7C422 whole entry): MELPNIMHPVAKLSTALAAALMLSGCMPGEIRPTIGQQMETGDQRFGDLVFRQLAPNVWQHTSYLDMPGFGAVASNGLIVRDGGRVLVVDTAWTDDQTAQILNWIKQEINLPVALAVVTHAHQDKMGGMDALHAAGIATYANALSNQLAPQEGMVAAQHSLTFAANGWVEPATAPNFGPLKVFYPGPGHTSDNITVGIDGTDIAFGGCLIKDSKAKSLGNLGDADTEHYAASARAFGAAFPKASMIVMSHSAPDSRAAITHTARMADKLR
Chain of Metallo-beta-lactamase type 2 (C7C422 whole entry): as above

Row | Structure (SMILES) | Ki (Beta-lactamase VIM-1) [nM] | Ki [1] [nM] | Ki [2] [nM] | Ki [3] [nM] | inhibition [4] [%] | MIC (Klebsiella pneumoniae [5]) [µg/mL] | MIC (Klebsiella pneumoniae [6]) [µg/mL] | MIC (Escherichia coli) [µg/mL] | FIC (Klebsiella pneumoniae [7]) | inhibition [8] [%] | Ki [9] [nM] | inhibition [11] [%] | inhibition [12] [%] | inhibition [13] [%] | inhibition [14] [%] | inhibition [15] [%] | inhibition [16] [%] | inhibition [17] [%] | inhibition [18] [%] | inhibition [19] [%] | also measured
1 | S=c1[nH]nc(-c2ccccc2)n1CCCc1ccccc1 | 560 | 740 | 900 | 14000 | < 30 | 2 | 2 | 64 | 0.25 | 50 | 30000 | – | – | – | – | – | – | – | – | – | inhibition [10]: < 30%
2 | S=c1[nH]nc(-c2cc3ccccc3[nH]2)n1-c1ccc(OCc2ccccc2)cc1 | – | – | – | – | < 30 | – | – | – | – | – | – | < 30 | < 50 | < 50 | < 30 | < 50 | < 30 | < 50 | < 30 | < 50 | –
3 | S=c1[nH]nc(Cc2ccc3ccccc3c2)n1-c1ccc(OCc2ccccc2)cc1 | – | – | – | – | < 30 | – | – | – | – | – | – | < 30 | < 50 | < 50 | < 30 | < 50 | < 30 | < 50 | < 30 | < 50 | –
4 | Oc1ccc(CCn2c(-c3cccc(-c4ccccc4)c3)n[nH]c2=S)c(O)c1 | 410 | 1300 | 820 | – | – | 2 | 4 | 32 | – | 35 | 55000 | – | – | – | < 30 | < 50 | – | – | – | – | Ki [20]: 14300 nM; Activity (HeLa): Non-Toxic
5 | Oc1ccc(CCn2c(-c3cccc(-c4ccccc4)c3)n[nH]c2=S)cc1O | 1300 | 1700 | 680 | 9200 | – | 16 | 2 | 32 | 0.48 | – | – | – | – | – | – | – | – | – | – | – | Ki [20]: 17400 nM
6 | C[C@H](CS)C(=O)N1CCC[C@H]1C(=O)O | – | – | – | – | – | – | – | – | – | – | – | – | – | – | – | – | – | – | – | – | inhibition [21]: 96%
